INS-1E ATP HTS – protection of INS-1E cells from cytokine death, primary screen, ATP luminescence, single point. protection from cytokine-induced ATP loss, % at 10 µM. INS-1E cytokine-induced death, 48 h; normalised: neutral wells 0, positive control 100. 20,000 tested, 0.1% active;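 active = mean replicate protection from cytokine-induced ATP loss at least 50% and at least 75% of replicates each reaching 50%; inconclusive = meets only one of the two criteria, mean or replicate share; inactive = fails both the mean and replicate share criteria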
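Assay system: INS-1E rat insulinoma cells. Amount: 8000 cells per well. Medium: phenol-red-free RPMI with 5% fetal bovine serum. Reagent: IL-1β, TNF-α and IFN-γ cytokine mix. Doses: one compound concentration, pin transfer. Schedule: 48 h co-treatment, 10 min post-lysis read. Detection: CellTiter-Glo luminescence measuring cellular ATP.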
T cruzi HTS – inhibitors of intracellular Trypanosoma cruzi, primary screen, cell-based, plate reader, single point, set 2 | AID 651903, 2012 | 22,000 tested, 4.9% active | intracellular Trypanosoma cruzi in host cells | activity score (inhibition), % at 5.01 µM; in the data active = activity score above about 55%; inconclusive = no clear call, values can overlap the other calls;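 also: parasites and compound incubated about four days before reading; 0% = median of neutral control wells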
A1 apoptosis 2 – A1 inhibitors via caspase activation, primary screen, cell-based, luminescence, HTS, two replicates; MEF A1-2A-BIM cells, caspase-Glo luminescence, 3 h; percent of clofoctol response, DMSO zero; AID 2465, 2010; caspase activation, % (concentration not given with the values); 24,000 tested, under 10 active; in the data active = caspase activation above about 5.9%; inconclusive = no clear call, values can overlap the other calls; inactive = below about 2.2%
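System: mouse embryonic fibroblasts co-expressing A1 and BIM (A1-2A-BIM), primed for A1 dependence; amount: 2500 cells/well; doses: 50 nL pinned compound; schedule: cells settled overnight, compound exposure 3 h at 37 °C, 5% CO2; detection: Caspase-Glo 3/7 luminescence, 1 h at room temperature; read-out: Caspase-3/7 activation, seen as rise in luminescence signal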
Numbers without * were called inactive; ? = inconclusive; . = no result shown. Only a selection was taken, and hits are over-represented in it overall.

SMILES | INS-1E ATP HTS | T cruzi HTS | A1 apoptosis 2
Cc1noc(C)c1NC(=O)N(C)C[C@@H]1Oc2ccc(NC(=O)CCN3CCOCC3)cc2C(=O)N([C@H](C)CO)C[C@H]1C | 4.6 | -5.5 | .
C[C@@H]1CN([C@@H](C)CO)C(=O)Cc2cc(NC(=O)Nc3ccc4c(c3)OCO4)ccc2O[C@@H]1CN(C)Cc1ccc(-c2ccccc2)cc1 | -3.7 | 63.8* | 0.8
COc1ccc(NC(=O)Nc2ccc3c(c2)C(=O)N([C@H](C)CO)C[C@H](C)[C@@H](CN(C)CC2CCCCC2)OCCCC[C@@H](C)O3)cc1 | -17.0 | 76.0* | .
C[C@@H]1CN([C@@H](C)CO)C(=O)c2cc(NS(=O)(=O)c3ccc(F)cc3)ccc2O[C@H]1CN(C)Cc1ccc(C(=O)Nc2ccccc2N)cc1 | -5.1 | 57.4* | 1.5
C[C@H](CO)N1C[C@H](C)[C@H](CN(C)Cc2ccc(C(=O)Nc3ccccc3N)cc2)Oc2ccc(NS(=O)(=O)c3ccc(Cl)cc3)cc2CC1=O | 40.6 | 59.9* | .
C[C@@H]1CN([C@H](C)CO)C(=O)Cc2cc(NC(=O)Nc3ccc4c(c3)OCO4)ccc2O[C@@H]1CN(C)Cc1ccc(-c2ccccc2)cc1 | -28.7 | 61.6* | -0.4
C[C@H]1CN([C@@H](C)CO)C(=O)c2cccc(NC(=O)c3ccncc3)c2O[C@@H]1CN(C)Cc1ccncc1 | 5.0 | -17.4 | .
COc1ccc(NC(=O)N(C)C[C@H]2Oc3ccc(NC(=O)C4CC4)cc3C(=O)N([C@@H](C)CO)C[C@H]2C)cc1 | 10.1 | -14.9 | .
C[C@H]1CN([C@@H](C)CO)C(=O)c2cc(NS(=O)(=O)c3cccs3)ccc2O[C@H]1CN(C)C(=O)Nc1ccc(C(F)(F)F)cc1 | . | -12.7 | -0.8
Cc1noc(C)c1S(=O)(=O)Nc1ccc2c(c1)C(=O)N([C@@H](C)CO)C[C@H](C)[C@@H](CN(C)Cc1ccc(-c3ccccc3)cc1)O2 | -18.6 | 40.9 | .
COc1ccc(NC(=O)Nc2ccc3c(c2)CC(=O)N([C@H](C)CO)C[C@H](C)[C@H](CN(C)Cc2ccc(Oc4ccccc4)cc2)O3)cc1 | -37.1 | 32.1 | 0.0
C[C@H](CO)N1C[C@H](C)[C@H](CN(C)Cc2ccc(Oc3ccccc3)cc2)Oc2c(NC(=O)C3CC3)cccc2C1=O | -16.0 | -20.3 | 1.5
Cc1noc(C)c1S(=O)(=O)Nc1ccc2c(c1)C(=O)N([C@H](C)CO)C[C@H](C)[C@@H](CN(C)C(=O)NC(C)C)OCCCC[C@H](C)O2 | . | . | 0.0
COc1ccc(CN(C)C[C@@H]2Oc3ccc(NC(=O)Cc4cn(C)c5ccccc45)cc3CC(=O)N([C@@H](C)CO)C[C@H]2C)cc1 | . | . | -0.7
C[C@H]1CN([C@@H](C)CO)C(=O)c2cccc(NC(=O)c3nc4ccccc4s3)c2O[C@H]1CN(C)Cc1ccc(Cl)c(Cl)c1 | -7.6 | ? | .
C[C@H](CO)N1C[C@H](C)[C@H](CN(C)Cc2ccc(C(=O)O)cc2)Oc2c(NC(=O)c3ccncc3)cccc2C1=O | 7.6 | -26.8 | -0.8
C[C@@H]1CN([C@@H](C)CO)C(=O)c2cc(NC(=O)Nc3cccc4ccccc34)ccc2O[C@@H]1CN(C)Cc1ccc2c(c1)OCO2 | -5.9 | 55.6* | .
Cc1ccc(S(=O)(=O)N(C)C[C@H]2Oc3c(NC(=O)Nc4ccc(C(F)(F)F)cc4)cccc3C(=O)N([C@@H](C)CO)C[C@@H]2C)cc1 | -17.2 | 8.3 | 0.8
C[C@H]1CN([C@@H](C)CO)C(=O)Cc2cc(NC(=O)Cc3ccccc3)ccc2O[C@@H]1CN(C)Cc1ccc(-c2ccccc2)cc1 | -19.1 | 64.3* | .
C[C@@H]1CN([C@H](C)CO)C(=O)c2cc(NC(=O)CCCCCC(=O)Nc3ccccc3N)ccc2O[C@@H]1CN(C)C(=O)NC1CCCCC1 | -11.9 | -0.7 | 3.2
C[C@@H]1CCCCO[C@H](CN(C)Cc2ccncc2)[C@@H](C)CN([C@H](C)CO)C(=O)c2cc(NS(=O)(=O)c3cccs3)ccc2O1 | 2.7 | -24.1 | .
C[C@H](CO)N1C[C@H](C)[C@@H](CN(C)S(=O)(=O)c2ccccc2)OCc2cn(nn2)CCCC1=O | . | -19.7 | 0.3
CN(C)C(=O)[C@@]1(CCS(=O)(=O)c2ccccc2)N=C(c2ccc(OCCCO)cc2)O[C@H]1c1ccccc1 | . | . | 0.3
CNC[C@H]1OCc2cn(nn2)CCCC(=O)N([C@H](C)CO)C[C@@H]1C | 3.8 | -28.3 | -1.1
COc1ccc(S(=O)(=O)N(C)C[C@H]2Oc3ccc(NC(=O)NC4CCCCC4)cc3C(=O)N([C@H](C)CO)C[C@@H]2C)cc1 | 8.3 | -0.2 | 0.4
SMILES | INS-1E ATP HTS | T cruzi HTS | A1 apoptosis 2
C[C@@H]1CN([C@@H](C)CO)C(=O)Cc2cc(NS(=O)(=O)c3ccc(Cl)cc3)ccc2O[C@@H]1CN(C)Cc1ccc(-c2ccccc2)cc1 | 5.4 | 34.4 | .
C[C@H]1CN([C@@H](C)CO)C(=O)Cc2cc(N(C)C)ccc2O[C@@H]1CN(C)Cc1ccc(C(=O)Nc2ccccc2N)cc1 | 5.5 | 70.1* | .
C[C@@H]1CCCCO[C@@H](CN(C)S(=O)(=O)c2ccc(Cl)cc2)[C@@H](C)CN([C@@H](C)CO)C(=O)c2cc(NC(=O)c3ccccc3)ccc2O1 | . | . | -0.1
CNC[C@@H]1OCCCC[C@@H](C)Oc2ccc(NC(=O)CCC(F)(F)F)cc2C(=O)N([C@H](C)CO)C[C@@H]1C | 2.1 | -5.5 | .
C[C@H]1CN([C@@H](C)CO)C(=O)Cc2cc(NC(=O)Nc3ccc(C(F)(F)F)cc3)ccc2O[C@H]1CN(C)S(=O)(=O)c1cccs1 | -9.4 | 9.0 | -0.6
O=C(NO)c1ccc(C(=O)N/N=C/c2cccc(Oc3ccccc3)c2)cc1 | 5.4 | 3.0 | -0.8
COc1ccc(S(=O)(=O)Nc2ccc3c(c2)CC(=O)N([C@@H](C)CO)C[C@H](C)[C@H](CN(C)Cc2ccc(C(F)(F)F)cc2)O3)cc1 | -32.0 | 47.3 | 0.9
C[C@@H]1CN([C@@H](C)CO)C(=O)c2cc(NS(=O)(=O)c3ccc(F)cc3)ccc2O[C@H]1CN(C)Cc1ccc(C(F)(F)F)cc1 | -12.7 | 38.0 | -1.5
C[C@@H]1CN([C@@H](C)CO)C(=O)Cc2cc(NC(=O)Nc3ccc4c(c3)OCO4)ccc2O[C@@H]1CN(C)Cc1ccc(C(=O)Nc2ccccc2N)cc1 | -14.9 | 66.5* | -0.1
O=C(CCCCC(=O)N/N=C/c1cccc(Oc2ccccc2)c1)NO | 78.5* | 7.1 | -0.2
Cc1ccc(S(=O)(=O)Nc2cccc3c2O[C@@H](CN(C)Cc2ccc(C(=O)Nc4ccccc4N)cc2)[C@H](C)CN([C@@H](C)CO)C3=O)cc1 | -5.7 | 55.4* | .
C[C@@H]1CCCCO[C@H](CN(C)S(=O)(=O)c2ccc(F)cc2)[C@@H](C)CN([C@H](C)CO)C(=O)c2cc(NC(=O)Nc3ccc(C(F)(F)F)cc3)ccc2O1 | -36.2 | 63.6* | 0.1
COc1ccc(S(=O)(=O)N(C)C[C@@H]2Oc3ncc(C#Cc4ccc(OC)c(OC)c4)cc3C(=O)N([C@H](C)CO)C[C@@H]2C)cc1 | . | 42.9 | -1.4

High-throughput results (PubChem)
